From BindingDB's records for doi:10.1021/acs.jmedchem.8b01529 (Boston University, 2019) come the findings set out here.

The target of the assay is DNA-(apurinic or apyrimidinic site) endonuclease (Homo sapiens, UniProt P27695). The assay is described as follows: Inhibition of full length human APE1 assessed as reduction in endonuclease activity by measuring DNA cleavage of abasic sites using 6-FAM labelled two annealed oligonucleotides as AP site mimic substrate by fluorescence-based assay. The method in brief: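 Purified full-length APE1 (0.25-1.25 nM) added at once to 50 nM annealed duplex: 5'-6-FAM-labelled AP-site-mimic strand paired with a quencher-labelled strand. Buffer 50 mM Tris, 1 mM MgCl2, 50 mM NaCl, pH 7.5. Compound in triplicate, 10-point 1:2 dilution from 100 μM. Fluorescence from cleavage read kinetically at five 1-min intervals. Reaction rate compared with DMSO vehicle.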
DNA-(apurinic or apyrimidinic site) endonuclease, sequence (P27695 whole entry): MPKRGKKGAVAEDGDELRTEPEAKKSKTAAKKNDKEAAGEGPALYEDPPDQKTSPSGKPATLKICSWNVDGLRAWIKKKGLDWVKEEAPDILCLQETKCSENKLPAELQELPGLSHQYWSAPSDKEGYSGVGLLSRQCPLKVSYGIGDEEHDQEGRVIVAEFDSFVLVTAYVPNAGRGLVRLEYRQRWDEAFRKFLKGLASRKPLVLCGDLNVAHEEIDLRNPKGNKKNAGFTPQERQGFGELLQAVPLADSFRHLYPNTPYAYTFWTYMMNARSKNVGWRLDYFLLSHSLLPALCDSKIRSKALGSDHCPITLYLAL

With `Cc1ccc(S(=O)(=O)n2cccc2[C@@H]2NC(=O)[C@H](Cc3c[nH]c4ccccc34)NC(=O)C(Oc3ccccc3)CCOC(=O)C/C=C/[C@@H]2C)cc1` (some centres not stated), the IC50 (usually the concentration needed to halve the response being measured) was 5.4 µM.

Turning to `Cc1ccc(S(=O)(=O)n2cccc2[C@@H]2NC(=O)[C@H](Cc3c[nH]c4ccccc34)NC(=O)C(c3ccccc3)CCOC(=O)C/C=C/[C@@H]2C)cc1` (some centres not stated), the IC50 is 1.2 µM.
